From PubChem BioAssay
Runt-CBFb FRET = blocks binding of human RUNX1 Runt domain to CBFb | Q01196+Q13951 | Cerulean-Runt/Venus-CBFb FRET ratio 530/480, 1 h | inhibition, % at 20 µM | actives 0.46% (n = 220,000);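 active means inhibition over about 50% at 20 µM in the single-dose screen, limit read from the data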;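 further: 0% = DMSO wells and 100% = excess unlabeled CBFb competitor control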
Target sequence (Q01196 whole entry, looked up, the tested form may be a part): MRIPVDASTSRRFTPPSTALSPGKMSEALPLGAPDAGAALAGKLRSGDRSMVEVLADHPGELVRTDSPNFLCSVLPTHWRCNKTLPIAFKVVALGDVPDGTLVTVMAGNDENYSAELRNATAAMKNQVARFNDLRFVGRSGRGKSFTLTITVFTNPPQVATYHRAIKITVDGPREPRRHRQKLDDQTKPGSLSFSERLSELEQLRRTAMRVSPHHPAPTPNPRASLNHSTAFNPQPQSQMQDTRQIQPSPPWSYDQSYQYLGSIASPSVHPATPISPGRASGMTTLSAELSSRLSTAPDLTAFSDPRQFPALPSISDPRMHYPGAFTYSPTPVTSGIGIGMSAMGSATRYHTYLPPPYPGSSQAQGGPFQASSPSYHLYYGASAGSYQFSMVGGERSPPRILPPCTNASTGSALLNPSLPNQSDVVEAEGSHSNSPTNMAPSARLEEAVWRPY
Target sequence (Q13951 whole entry, looked up, the tested form may be a part): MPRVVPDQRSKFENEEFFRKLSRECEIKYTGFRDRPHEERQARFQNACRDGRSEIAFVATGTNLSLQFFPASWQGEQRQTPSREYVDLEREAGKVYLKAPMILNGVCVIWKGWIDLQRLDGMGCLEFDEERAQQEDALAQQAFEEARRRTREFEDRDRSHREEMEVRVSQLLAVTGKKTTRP
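test system = Cerulean-Runt domain fusion protein, energy donor | probe or stimulus = Venus-CBFb binding partner, 100 nM | incubation = two 1 h room-temperature incubations shielded from light | detection = fluorescence energy transfer, 422 nm excitation, 530/480 nm emission | measure = loss of energy transfer signal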
RanGTP-Impb inh = inhibitors of RanGTP-importin-beta interaction, primary screen, biochemical, FRET, CFP-Ran, YFP-importin-beta, homogeneous. inhibition, % (test concentration not listed). actives 1.1% (n = 300,000). AID 2216. cell-free CFP-Ran/YFP-importin-beta FRET ratio;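 active means more than half of the replicate wells show a fall in the fluorescence ratio signal beyond about 16%, limit read from the data, passing the limit was not always enough; inconclusive means exactly half of the replicate wells pass the set limit; inactive means fewer than half of replicates pass the limit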;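 further: 0% = DMSO wells and 100% = Ran loaded with GDP instead of GTP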
Runt-SMMHC FRET = blocks binding of human RUNX1 Runt domain to CBFb-SMMHC; Q01196+Q13951; Cerulean-Runt/Venus-CBFb-SMMHC FRET ratio 530/480, 1 h; inhibition, % at 20 µM; actives 0.74% (n = 220,000); AID 1434;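 active means mean inhibition across duplicate retests at 20 µM reaching about 50%, limit read from the data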;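 further: 0% = DMSO wells and 100% = wells with excess untagged CBFb-SMMHC; inhibitors lower the FRET ratio by blocking Runt binding to CBFb-SMMHC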
Hck Nef HTS = human Hck-Nef kinase inhibition; P08631; AID 463187; actives 0.68% (n = 220,000); Recombinant Hck-YEEI plus Nef, Z-Lyte FRET kinase assay; inhibition, % at 20 µM;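 active means Hck-Nef kinase inhibition above about 50%, limit read from the data; inactive means inhibition below that limit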;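 further: 0% = DMSO with Hck plus Nef and 100% = Hck alone without Nef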
Hck Nef conf = confirmation of Hck-Nef kinase inhibitors | shares compounds with Hck Nef HTS | Recombinant Hck-YEEI:Nef, Z-Lyte FRET kinase assay | calls only at 10 µM | actives 28% (n = 1,300);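 active means average inhibition of at least 50%, with Z-scores no higher than 3 in both the phospho-tyrosine peptide and fluorescence counterscreens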
An asterisk follows results filed as active; i = inactive; ? = inconclusive; / = no result shown; + = active, no number. Sampled rows, rich in hits. Any-hit rate of the full collection: about 1.8%.

SMILES	Runt-CBFb FRET	RanGTP-Impb inh	Runt-SMMHC FRET	Hck Nef HTS	Hck Nef conf
CN1CCc2c(sc(N)c2C(=O)c2ccc(Cl)cc2)C1	/	11.2	/	/	/
CC(=O)c1cc2c(cc1NC(=O)c1ccc(Cl)cc1)OCCO2	/	2.5	/	/	/
CC(NS(=O)(=O)c1ccccc1)C1CC2CCC1C2 (stereo unspecified)	/	-0.7	/	/	/
c1ccc(-c2nccc(-c3ccc(-n4cnc5ccccc54)cc3)n2)cc1	-2.6	-5.8	-4.1	101.8*	i
COc1cc(-c2cc(=O)c3c(O)c(OC)c(OC)cc3o2)cc(OC)c1O	-0.9	1.3	-1.8	98.4*	+
Cc1cc(C2=NNC(=Nc3ccc(S(=O)(=O)N4CCOCC4)cc3)SC2)c(C)n1C	9.5	-1.3	1.7	62.7*	i
CC(=O)Nc1sc(N/N=C/c2ccccc2)nc1-c1ccc(C)cc1	6.4	3.3	-2.7	68.8*	i
Cc1ccc(S(=O)(=O)c2cc3c(=O)n4ccccc4nc3n(CCCN3CCOCC3)c2=N)cc1C	/	135.4*	/	/	/
CCC/C=N/NC(=O)c1cccc(Br)c1	-2.8	5.9	-0.1	119.4*	i
CCCCN(CC)S(=O)(=O)c1ccc2c(c1)n(C)c(=O)c(=O)n2C	-0.1	5.9	3.4	23.6	/
CCc1ccc(/C=N/Nc2ncnc3nc[nH]c23)cc1	0.6	1.2	1.5	94.9*	+
CCOCCCNC(=O)C1CCCN(S(=O)(=O)c2ccc(-n3cnnn3)cc2)C1 (stereo unspecified)	/	-2.5	/	/	/
CC1(C)Cc2nc(N3CCCC3)c(C#N)cc2CO1	0.6	1.8	2.1	73.9*	i
Nc1cc(C(=O)O)c(N)c2c1C(=O)c1ccccc1C2=O	-2.7	-10.6	-12.0	62.0*	i
COc1ccc(OCC(=O)Nc2ccc(N3CCN(Cc4ccccc4F)CC3)cc2)cc1	/	2.5	/	/	/
CCCNc1c(NC(=O)C2CCC(C)CC2)c(=O)oc2ccccc12 (stereo unspecified)	/	1.5	/	/	/
Cc1nn(C)c(N)c1[N+](=O)[O-]	-0.1	-2.6	-8.2	9.5	/
Oc1[nH]c2ccccc2c1C=Nc1ccc2c(c1)OCO2	9.7	-3.2	7.2	51.9*	i
CCN1CCCc2cc(CN(CCN3CCOCC3)C(=S)Nc3ccc(OC)cc3)ccc21	-1.9	5.1	-3.6	54.0*	i
Cc1cc(=O)oc2cc3c(cc12)OCCO3	-2.0	?	-5.0	-2.0	/
O=C(O)/C=C/c1coc2ccc(F)cc2c1=O	0.0	-2.0	-4.0	2.9	/
CCCCN(C(=O)Cn1ncc(Cl)c(Cl)c1=O)c1c(N)n(CC(C)C)c(=O)[nH]c1=O	2.1	2.0	6.5	65.8*	+
CCCCn1c(SCC(=O)NC2CC2)nnc1-c1ccncc1	/	-2.8	/	/	/
CCc1nn2c(=O)cc(CSCC(=O)Nc3ccccc3Cl)nc2s1	/	2.5	/	/	/
COc1ccccc1C(=O)Oc1ccc2c(c1)O/C(=C\c1ccncc1)C2=O	-369.4	-188.6	-216.0	75.6*	+
SMILES	Runt-CBFb FRET	RanGTP-Impb inh	Runt-SMMHC FRET	Hck Nef HTS	Hck Nef conf
CCOC(=O)C1=NOC(C(=O)NN(C)c2ncc(C(F)(F)F)cc2Cl)C1 (stereo unspecified)	-0.7	-0.7	1.3	60.4*	i
Cc1ccc(NC(=O)CN2C(=O)CNC2=O)cc1	2.1	0.5	2.2	24.4	/
Cc1ccc(NC(=O)c2cc(-c3ccco3)nc3ccccc23)cc1S(=O)(=O)N1CCOCC1	-0.8	1.7	-24.6	69.3*	+
Cc1nn(C)c(C)c1NC(=O)CSc1nc(-c2ccccc2Cl)nc2c1cnn2-c1ccccc1	-0.6	-4.2	7.1	83.2*	i
CC1=CC(=O)c2c(O)ccc(O)c2C1=O	10.8	/	-42.4	60.2*	+
CC1(c2ccccc2)CC(C)(C)N2C(=O)/C(=C3\SC(=S)NC3=O)c3cccc1c32 (stereo unspecified)	-3.4	8.5	-8.6	93.8*	+
O=C(COc1ccccc1C(=O)NCc1ccncc1)Nc1ccc(Br)cc1	-0.8	2.4	0.8	29.0	/
CCCSC1=N/C(=C\c2ccc([N+](=O)[O-])o2)C(=O)S1	13.2	/	-0.9	50.5*	i
COc1ccccc1C(=O)NCCCCNC(=O)c1ccccc1OC	/	5.6	/	/	/
O=C1C=C(O)c2cccc(O)c2C1=O	6.6	/	-6.5	25.4	/
COCCCn1c(=N)c(C(N)=S)cc2c(=O)n3cccc(C)c3nc21	/	+	/	/	/
COC(=O)C1SCC2C(=O)N(Cc3ccccc3)CC(=O)N21 (stereo unspecified)	-0.5	-1.7	-4.9	4.3	/
CCCNC(=S)N1CCC(C(=O)c2ccc(OC)cc2)CC1	-3.4	0.9	-1.3	3.2	/
Cc1cc(/C=C2\NC(=O)NC2=O)c(C)n1-c1cccnc1	0.1	0.5	-2.3	52.2*	i
CCOC(=O)c1c(NC(=O)/C=C\C(=O)O)sc(C)c1-c1ccccc1	-1.8	2.0	-1.0	56.8*	+
N#C/C(=C/c1ccc(-c2ccccc2)o1)c1nc(-c2cccs2)cs1	-23.3	/	-158.7	1.9	/
COc1ccc(Br)cc1/C=C/C(=O)NC(=S)Nc1ccc(Cl)c(C(=O)O)c1	3.2	-4.0	-2.5	57.5*	i
COc1ccc(/C=N/Nc2ncnc3c2[nH]c2ccc(C)cc23)c(OC)c1OC	-5.1	3.2	2.4	68.8*	+
Cc1oc2cc(O)ccc2c(=O)c1-c1ccccc1	-0.6	0.2	3.8	23.3	/
COc1ccc(-c2ccc(/C=N/NC(=O)Cc3nnc(N)s3)o2)cc1Cl	8.4	2.0	-1.6	78.5*	i
NS(=O)(=O)c1ccc(CNS(=O)(=O)c2cc(C(=O)O)ccc2Cl)cc1	1.0	-4.5	-0.6	63.2*	i
COc1ccc(Cn2c(-c3ccccc3)nc3c(c(=O)c4ccccc4n3C)c2=O)cc1	-6.5	4.6	-11.8	20.7	/
C[C@H](N)C(=O)OCc1ccc([N+](=O)[O-])cc1	-1.7	1.4	-2.5	2.1	/
Cc1ccc(Nc2cc(C)nc3c(C)cccc23)cc1	/	1.2	/	/	/
O=C(COC(=O)c1ccc(S(=O)(=O)N2CCCC2)cc1)NCc1ccco1	1.7	1.0	4.0	12.8	/
COCCn1c(SCC(=O)Nc2ccc(OC)cc2OC)nc2ccccc2c1=O	/	21.0*	/	/	/
Cc1cccn2c(=O)c3cc(C(=O)NCc4ccco4)c(=N)n(CCc4ccccc4)c3nc12	11.6	/	79.3*	42.3	/
CCOC(=O)c1cc(-c2ccc(/C=C3/C(=O)NC(=O)C(C#N)=C3C)o2)ccc1Cl	17.1	-4.6	-4.6	80.9*	+
N#CC1=C(N)Oc2cc(N)ccc2C1C1CCCCC1 (stereo unspecified)	50.5*	96.6*	81.6*	50.7*	i
